Data reported in ChEMBL document CHEMBL2146476, “Discovery of selective glucocorticoid receptor modulator MK-5932” (Bioorg Med Chem, 2011).

Key:
[1] = biological target: T1, Glucocorticoid receptor (Homo sapiens) (UniProt P04150); experiment: Transactivation activity at GR-mediated modulation of MMTV promoter activity in human A549 cells transfected with luciferase gene linked to MMTV promoter after 16 hrs by luciferase reporter gene assay relative to dexamethasone; assay type: cell-based
T1 sequence (whole entry): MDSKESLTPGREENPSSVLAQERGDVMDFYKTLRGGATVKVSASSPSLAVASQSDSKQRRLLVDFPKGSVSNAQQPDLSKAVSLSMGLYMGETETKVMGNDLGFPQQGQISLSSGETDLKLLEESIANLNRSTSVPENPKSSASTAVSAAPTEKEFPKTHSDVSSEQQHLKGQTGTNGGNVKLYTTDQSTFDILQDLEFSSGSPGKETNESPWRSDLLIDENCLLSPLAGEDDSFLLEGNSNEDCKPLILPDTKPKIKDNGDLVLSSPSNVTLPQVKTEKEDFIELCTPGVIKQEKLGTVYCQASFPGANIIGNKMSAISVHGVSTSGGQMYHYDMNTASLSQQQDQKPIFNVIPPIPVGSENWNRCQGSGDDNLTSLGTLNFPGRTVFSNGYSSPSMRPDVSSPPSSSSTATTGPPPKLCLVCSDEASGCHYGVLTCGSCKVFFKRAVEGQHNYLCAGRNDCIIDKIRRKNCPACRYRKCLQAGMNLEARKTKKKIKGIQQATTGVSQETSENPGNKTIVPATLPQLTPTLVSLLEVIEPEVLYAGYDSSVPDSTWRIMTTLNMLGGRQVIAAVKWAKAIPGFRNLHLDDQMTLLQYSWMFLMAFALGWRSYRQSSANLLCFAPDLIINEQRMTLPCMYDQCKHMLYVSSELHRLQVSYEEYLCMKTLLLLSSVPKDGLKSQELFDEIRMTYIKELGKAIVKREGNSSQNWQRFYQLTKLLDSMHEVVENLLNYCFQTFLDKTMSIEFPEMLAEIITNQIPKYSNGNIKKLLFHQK
Procedure, shortened: (§1)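 HeLa or A549 cells transiently transfected with a luciferase reporter under the MMTV promoter (two GREs), in 10% charcoal-stripped FBS. Compound exposure 16 h, then luciferase measured. Activity expressed as percent of the span between DMSO and dexamethasone controls. Mean of at least three runs.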

[2] = biological target: T1, Glucocorticoid receptor (Homo sapiens); experiment: Transactivation activity at GR-mediated modulation of MMTV promoter activity in human HeLa cells transfected with luciferase gene linked to MMTV promoter after 16 hrs by luciferase reporter gene assay relative to dexamethasone; assay type: cell-based; procedure, shortened: as §1
Glucocorticoid receptor = biological target: T2, Glucocorticoid receptor (Homo sapiens, UniProt P04150); experiment: Displacement of [3H]-dexamethasone from human full length GR expressed in insect Sf21 cells
T2 sequence (P04150 whole entry): T1 sequence (whole entry)
Procedure, shortened: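 Human full-length GR expressed in insect cells, incubated with compound and 3H-dexamethasone overnight at 4 °C. Bound radioactivity quantified after filtration capture. Nonspecific binding defined with excess unlabelled dexamethasone. Mean of at least two runs.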

[3] = biological target: T1, Glucocorticoid receptor (Homo sapiens); experiment: Transrepression activity at glucocorticoid receptor in human LPS and TPA-stimulated U937 cells assessed as effect on glucocorticoid-induced TNFalpha repression by beta lactamase reporter gene assay relative to dexamethasone; assay type: cell-based; details: U-937
Procedure, shortened: (§2)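 U937 cells stably carrying a β-lactamase reporter driven by the human TNF-α promoter (-1083 to +182), in 5% charcoal-stripped FBS. Stimulated with 1 µg/mL LPS plus 50 ng/mL TPA, compound exposure 16 h. β-Lactamase read out. Activity expressed as percent of the span between DMSO and 100 nM dexamethasone controls. Mean of at least three runs.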

[4] = biological target: T1, Glucocorticoid receptor (Homo sapiens); experiment: Transrepression activity at glucocorticoid receptor in human LPS and TPA-stimulated U937 cells assessed as effect on glucocorticoid-induced TNFalpha repression by beta lactamase reporter gene assay; assay type: cell-based; details: U-937; procedure, shortened: as §2
[5] = biological target: T1, Glucocorticoid receptor (Homo sapiens); experiment: Transactivation activity at GR-mediated modulation of MMTV promoter activity in human A549 cells transfected with luciferase gene linked to MMTV promoter after 16 hrs by luciferase reporter gene assay; assay type: cell-based; procedure, shortened: as §1
[6] = biological target: T1, Glucocorticoid receptor (Homo sapiens); experiment: Transactivation activity at GR-mediated modulation of MMTV promoter activity in human HeLa cells transfected with luciferase gene linked to MMTV promoter after 16 hrs by luciferase reporter gene assay; assay type: cell-based; procedure, shortened: as §1

| SMILES | Emax [1] | Emax [2] | Ki (Glucocorticoid receptor) | Emax [3] | IP [4] | IP [5] | IP [6] |
| --- | --- | --- | --- | --- | --- | --- | --- |
| Cc1cc2cnn(-c3ccc(F)cc3)c2cc1CCC(=O)CCc1ccc(F)cc1C(=O)O | < 5% | < 5% | > 400 nM | < 5% |  |  |  |
| C[C@@]12C(=Cc3c(cnn3-c3ccc(F)cc3)C1O)CC[C@@]2(O)CCc1ccc(F)cc1C(N)=O (some centres not stated) | < 5% | < 5% | 58 nM | 6% |  |  |  |
| CNC(=O)c1ccccc1CC[C@]1(O)CCC2=Cc3c(cnn3-c3ccc(F)cc3)C[C@@]21C | 49% | 48% | 2 nM | 50% | 263 nM | 193 nM | 317 nM |
| CNC(=O)c1ccc(CC[C@]2(O)CCC3=Cc4c(cnn4-c4ccc(F)cc4)C[C@@]32C)cc1 | < 10% | < 10% | 155 nM | 12% |  |  |  |
| CCCNC(=O)c1ccccc1CC[C@]1(O)CCC2=Cc3c(cnn3-c3ccc(F)cc3)C[C@@]21C | 29% | 17% | 2 nM | 50% | 127 nM | 81 nM | 85 nM |
| CCNC(=O)c1ccccc1CC[C@]1(O)CCC2=Cc3c(cnn3-c3ccc(F)cc3)C(O)[C@@]21C (some centres not stated) | 20% | 6% | 40 nM | 34% | 958 nM | 1560 nM | 1320 nM |
| C[C@]12Cc3cnn(-c4ccc(F)cc4)c3C=C1CC[C@@]2(O)CCc1cccc(F)c1C(=O)NC1(CO)CC1 | 104% | 79% | 3 nM | 96% | 24 nM | 23 nM | 35 nM |
| C[C@]12Cc3cnn(-c4ccc(F)cc4)c3C=C1[C@H](O)C[C@@]2(O)CCc1ccc(F)cc1C(N)=O | < 5% | < 5% | > 400 nM | < 5% |  |  |  |
| CNC(=O)c1cccc(CC[C@]2(O)CCC3=Cc4c(cnn4-c4ccc(F)cc4)C[C@@]32C)c1 | < 10% | < 10% | 15 nM | < 10% |  |  |  |

Stronger by Ki (Glucocorticoid receptor), values ahead:

| Emax [1] | Emax [2] | Ki (Glucocorticoid receptor) | Emax [3] | IP [4] | IP [5] | IP [6] | SMILES |
| --- | --- | --- | --- | --- | --- | --- | --- |
| 25% | 17% | < 1 nM | 72% | 30 nM | 26 nM | 43 nM | CCCNC(=O)c1c(F)cccc1CC[C@]1(O)CCC2=Cc3c(cnn3-c3ccc(F)cc3)C[C@@]21C |
| 24% | 16% | < 1 nM | 67% | 119 nM | 95 nM | 132 nM | C=C(C)CNC(=O)c1c(F)cccc1CC[C@]1(O)CCC2=Cc3c(cnn3-c3ccc(F)cc3)C[C@@]21C |
| 75% | 58% | < 1 nM | 84% | 10 nM | 9 nM | 11 nM | C[C@]12Cc3cnn(-c4ccc(F)cc4)c3C=C1CC[C@@]2(O)CCc1cccc(F)c1C(N)=O |
| 82% | 89% | < 1 nM | 90% | 3 nM | 6 nM | 7 nM | C[C@]12Cc3cnn(-c4ccc(F)cc4)c3C=C1CC[C@@]2(O)CCc1c(F)cccc1C(N)=O |
| 37% | 21% | 1 nM | 62% | 123 nM | 62 nM | 93 nM | C=CCNC(=O)c1ccccc1CC[C@]1(O)CCC2=Cc3c(cnn3-c3ccc(F)cc3)C[C@@]21C |
| 120% | 47% | < 1 nM | 70% | 89 nM | 36 nM | 58 nM | C[C@]12Cc3cnn(-c4ccc(F)cc4)c3C=C1CC[C@@]2(O)CCc1cc(F)ccc1C(N)=O |
| 83% | 71% | 1 nM | 88% | 26 nM | 33 nM | 30 nM | CC(C)(CO)NC(=O)c1ccccc1CC[C@]1(O)CCC2=Cc3c(cnn3-c3ccc(F)cc3)C[C@@]21C |
